Compound activity deposited in PubChem BioAssay by The Scripps Research Institute Molecular Screening Center.
TAAR1 ag: human TAAR1 agonists, primary screen, Fluo-8 calcium fluorescence, CHO RD-HGA16 cells; 0.99% of 360,000 active; Trace amine-associated receptor 1 (Homo sapiens), Q96RJ0; vehicle wells 0%, saturating PEA agonist 100%; activation, % at 3 µM;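 active means activation above the mean activation of all test compounds in the run plus 3 SD, cut at about 38% in these data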
Target sequence (Q96RJ0 whole entry, looked up): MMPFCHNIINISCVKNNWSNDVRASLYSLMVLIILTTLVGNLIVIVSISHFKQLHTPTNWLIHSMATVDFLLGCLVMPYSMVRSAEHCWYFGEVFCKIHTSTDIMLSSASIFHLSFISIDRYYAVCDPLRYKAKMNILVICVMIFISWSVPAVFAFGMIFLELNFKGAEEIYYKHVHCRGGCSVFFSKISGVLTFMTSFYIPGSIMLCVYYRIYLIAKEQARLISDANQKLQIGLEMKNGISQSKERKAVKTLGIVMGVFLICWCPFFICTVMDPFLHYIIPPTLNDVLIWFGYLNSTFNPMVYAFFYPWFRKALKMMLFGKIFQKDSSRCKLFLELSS
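Repeats: no replicates (n 1) | Material: CHO-derived RD-HGA16 cells with stable Gα16 and human TAAR1 | Technique: Kinetic Fluo-8 calcium fluorescence | Schedule: 17-24 h seeding, 75 min 37 °C dye, 30 min RT | Evaluation: % activation from peak over basal fluorescence ratio, DMSO-to-PEA scaled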
OX1R antag-1: antagonists of human orexin 1 receptor (OX1R); Orexin/Hypocretin receptor type 1 (Homo sapiens), O43613; OX1R-expressing cells, FRET antagonist read-out; inhibition, % at 6.6 µM; 1.8% of 330,000 active; AID 485270, 2010; in the data active means inhibition mostly above about 38%, no sharp cut-off; inactive means mostly below about 40%
TAAR1 antagonist: human TAAR1 antagonists, primary screen, Fluo-8 calcium fluorescence, CHO RD-HGA16 cells. antagonist. inhibition, % at 3 µM. 1.5% of 360,000 active. AID 624466, 2012;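 active means inhibition above a per-plate cutoff, the mean inhibition of test compounds on that plate plus 3 SD, cut at about 49% in these data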
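test system = CHO RD-HGA16 cells bearing hTAAR1 | replication = singlicate | controls = DMSO-only wells and EC80 β-PEA-stimulated wells | reagent = EC80 β-phenethylamine stimulus | read-out basis = percent inhibition of PEA-evoked calcium signal, max/basal emission ratio | schedule = seeding 17-24 h prior, 75-min 37 °C, 30-min RT dye loading | signal = kinetic Fluo-8 calcium fluorescence measurement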
OX1R antag-2: OX1R (HCRTR1) antagonists, primary screen, fluorescence, CHO/OX1R cells, Fluo-8 calcium, orexin A; Orexin/Hypocretin receptor type 1 (Homo sapiens), O43613; Fluo-8 calcium fluorescence; inhibition, % at 5 µM; 0.43% of 330,000 active; AID 434989, 2010;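 active means inhibition above its plate's threshold, mean inhibition of all tested compounds on the plate plus 3 SD, cut at about 37% in these data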
GPR7 antagonist: GPR7 receptor antagonists, primary screen, cell-based, fluorescence, single concentration; GPR7-expressing cells, fluorescence antagonist assay; inhibition, % at 4.4 µM; Neuropeptides B/W receptor type 1 (Homo sapiens), P48145; 1.1% of 290,000 active; in the data active means inhibition above about 16%, passing the limit was not always enough;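 further: cells stimulated with the agonist NPW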
Target sequence (P48145 whole entry, looked up): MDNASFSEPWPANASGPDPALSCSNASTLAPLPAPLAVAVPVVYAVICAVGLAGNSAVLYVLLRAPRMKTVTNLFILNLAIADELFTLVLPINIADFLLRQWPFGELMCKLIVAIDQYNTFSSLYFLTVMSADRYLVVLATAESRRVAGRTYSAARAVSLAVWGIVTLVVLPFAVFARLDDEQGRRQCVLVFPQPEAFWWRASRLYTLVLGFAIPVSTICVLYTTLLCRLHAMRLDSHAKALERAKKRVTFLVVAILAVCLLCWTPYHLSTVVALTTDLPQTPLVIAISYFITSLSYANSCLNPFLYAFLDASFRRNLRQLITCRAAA
CHO parental Ca: ATP-evoked calcium signal inhibitors, parental CHO, primary screen, counter-screen for OX1R antagonist project, cell-based, fluorescence, Fluo-8 calcium dye; inhibition, % at 5.6 µM; parental CHO-K1, ATP-induced calcium, Fluo-8 fluorescence; 0.63% of 330,000 active;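 active means inhibition above that plate's mean sample inhibition plus 3 SD, cut at about 26% in these data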
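Measured by: calcium-sensitive Fluo-8 fluorescence / Test system: CHO parental line / Controls: ATP-challenged DMSO wells low, unchallenged DMSO wells high / Measure: % inhibition / Compound: single nominal dose of 5.6 µM per compound / Replicates: single well per compound, no replicates / Reagent: ATP as calcium-mobilizing challenge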
GPR7 antag cf: GPR7 receptor antagonists, confirmation, cell-based, fluorescence, single concentration; AID 1952, 2009; 52% of 2,400 active; GPR7-expressing cells, calcium fluorescence antagonist mode; inhibition, % at 4.4 µM; shares compounds with GPR7 antagonist; in the data active means inhibition above about 24%;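 further: stimulated with the GPR7 agonist NPW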
MCHR1 antagonist: MCHR1 antagonists in cells, counter-screen for GPR7 antagonist project, cell-based, fluorescence, human; shares compounds with GPR7 antagonist; MCHR1-expressing cells, fluorescence antagonist assay; inhibition, % at 4.4 µM; 62% of 2,400 active; in the data active means inhibition above about 22%
A number is an active result; - = inactive; . = no result given; ! = not active in a repeat. This is a sample that favours compounds with a hit; in the whole collection about 4.6% have one here.

SMILES | TAAR1 ag | OX1R antag-1 | TAAR1 antagonist | OX1R antag-2 | GPR7 antagonist | CHO parental Ca | GPR7 antag cf | MCHR1 antagonist
OC(COc1c(F)cc(Br)cc1F)CN1CCN(c2ccc(F)cc2)CC1 (configuration not stated) | - | - | - | - | - | - | . | .
CC(=O)Nc1ccc(S(=O)(=O)N2CCN(c3nc4ccccc4n3CC(C)C)CC2)cc1 | - | . | - | . | 27.4 | . | - | -
Cc1ccc(NCCC#N)cc1C | - | - | - | - | - | - | . | .
O=C(COC(=O)CCc1c[nH]c2ccccc12)Nc1ccc([N+](=O)[O-])cc1 | - | - | - | - | 26 | - | 49 | 41
C=CCCC(=O)NC1CC(C)(C)Cc2c1cnn2-c1ccc(OC)cc1 (configuration not stated) | - | - | - | - | 26 | - | - | -
Cc1ccc(CC(=O)Nc2nc3ccccc3s2)cc1 | - | - | - | - | - | - | . | .
O=C(CSc1cccc(C(F)(F)F)c1)N1CCN(S(=O)(=O)c2ccccc2)CC1 | - | - | - | - | 34.0 | - | - | -
O=[N+]([O-])c1ccc2nc(-c3ccccc3[N+](=O)[O-])[nH]c2c1 | - | - | - | - | 25 | - | - | -
Cc1ccc(CN(c2ccc(C(=O)N3CCc4ccccc4C3)cc2)S(C)(=O)=O)cc1 | - | - | - | - | 33.3 | - | 31.6 | 47.4
Cc1ccc(C(=O)N(Cc2nnc(-c3ccc(Cl)cc3)o2)C2CC2)o1 | - | - | - | - | . | - | . | .
CN(CC(=O)Nc1cccc(F)c1)C(=O)c1ccccc1OCCOc1ccccc1 | - | - | - | - | . | - | . | .
O=C(CSc1nnc(-c2cccc(S(=O)(=O)N3CCCC3)c2)n1-c1ccccc1)Nc1ccc(C(=O)O)cc1 | - | - | - | - | 26.4 | - | - | -
CN1CCN(NC(=O)c2ccc(F)cc2)CC1 | - | - | - | - | - | - | . | .
Cc1cccn2c(CN[C@@H]3CCCC[C@H]3c3ccccc3)c(C(=O)N3CCOCC3)nc12 | - | - | - | - | 29 | - | - | 25
CCOC(=O)[C@@H]1[C@H]2COc3ccccc3[C@@H]2N2C(=O)N(c3ccc(C)cc3)C(=O)[C@]12C | . | - | . | - | - | - | . | .
CCN(CC(=O)NCc1ccc(Cl)cc1)C(=O)CSCC(=O)Nc1ccc(C)cc1 | - | - | - | - | . | - | . | .
COc1ccccc1NC(=O)COC(=O)c1cc(C)oc1C | - | - | - | - | . | - | . | .
CC(OC(=O)c1oc2ccccc2c1COc1ccccc1)C(N)=O (configuration not stated) | - | - | - | - | - | - | . | .
CN(C)c1ccc(-c2nnn(CC(=O)NCc3ccc4c(c3)OCO4)n2)cc1 | - | - | - | - | 24.0 | - | - | -
COC(=O)c1cc(NC(=O)c2c(-c3c(Cl)cccc3Cl)noc2C)ccc1N1CCOCC1 | - | - | - | - | 24 | - | - | -
CCOC1=NC(=C(c2ccccc2)c2ccccc2)OC1=O | - | . | - | . | . | . | . | .
Cc1ccccc1OCCn1c(=O)sc2ccccc21 | - | - | - | - | 21.0 | - | - | 36.6
CCN(c1ccccc1)S(=O)(=O)c1cc(C(=O)Nc2cccc(Cl)c2)ccc1F | - | - | - | - | 26.2 | - | - | 51.0
COc1ccccc1C1(O)CCN(CC(=O)Nc2c(C)nn(C)c2C)CC1 | - | - | - | - | 27.3 | - | - | -
Cc1ccccc1CC1(CO)CCCN(C(=O)c2ccccc2N(C)C)C1 (configuration not stated) | - | - | - | - | 31 | - | 36 | 31
SMILES | TAAR1 ag | OX1R antag-1 | TAAR1 antagonist | OX1R antag-2 | GPR7 antagonist | CHO parental Ca | GPR7 antag cf | MCHR1 antagonist
O=C(c1ccc(Cl)cc1)C(CN1CCCC1)c1ccccc1 (configuration not stated) | - | - | - | - | 74.2 | - | 46.4 | 86.9
COC(=O)C1=C(C)Nc2nc(SCc3ccccc3)[nH]c(=O)c2C1c1cccs1 (configuration not stated) | - | - | - | - | 33 | - | - | 34
COc1ccc(C)cc1NS(=O)(=O)c1ccc(NC(=O)CN(c2cc([N+](=O)[O-])ccc2C)S(C)(=O)=O)cc1 | - | - | - | - | - | - | . | .
Cc1ccc(-c2nnn(CC(=O)N(c3ccccc3F)C(C(=O)NCC3CCCO3)c3c[nH]c4ccccc34)n2)cc1 (configuration not stated) | - | - | - | - | - | - | . | .
COc1cc(SC)ccc1C(=O)Nc1ccncc1 | - | - | - | - | - | - | . | .
COCCNC(=O)CN(c1cc(Cl)ccc1OC)S(=O)(=O)c1ccc(C)c([N+](=O)[O-])c1 | - | - | - | - | - | - | . | .
CCSc1nccc(-c2nn(-c3ccc(C)cc3)ccc2=O)n1 | - | - | - | - | 22.9 | - | - | 25.5
COc1ccc(S(=O)(=O)Nc2ccc(S(=O)(=O)N3CCCC3)cc2)cc1 | - | - | - | - | - | - | . | .
O=C1c2cccc(OCC(=O)N3CCCc4ccccc43)c2CCN1Cc1ccc(F)cc1 | - | - | 56 | - | 28 | - | 41 | 77
CN[C@H]1CC[C@@H](c2ccc(Cl)c(Cl)c2)c2ccccc21 | 52 | - | 51! | - | 35! | - | 51 | 49
CCOCCCNC(=O)c1cc2c(=O)n(CC)c3ccccc3c2s1 | - | - | - | - | - | - | . | .
COc1ccc([N+](=O)[O-])cc1NC(C)C | - | - | - | - | - | - | . | .
CCOC(=O)CNC(=S)N(CCCN1CCCCC1)Cc1cccs1 | - | - | - | - | 35 | - | - | -
COc1cccc(CNC(=O)Cn2cc([N+](=O)[O-])cn2)c1 | - | - | - | - | - | - | . | .
CC1CCCCC1NC(=O)CNC(=O)c1ccco1 (configuration not stated) | - | - | - | - | . | - | . | .
CCN(CC(=O)NC1CCS(=O)(=O)C1)S(=O)(=O)c1ccc(F)cc1 (configuration not stated) | - | - | - | - | - | - | . | .
Cc1ccc(CNc2nc(-c3cccnc3)nc3ccccc23)cc1 | - | - | - | - | - | - | . | .
CC(C)C1N(C(=O)CN2CCCCC2)CCN1S(=O)(=O)c1ccccc1 (configuration not stated) | - | - | - | - | 26.6 | - | - | -
COc1ccc(N(C)S(=O)(=O)c2cccc(C(=O)NCC3CCCCC3)c2)cc1 | - | . | - | . | 25.9 | . | 37.6 | 37.5
